The text below walks through data of ChEMBL document CHEMBL1127862, “Nonpeptide angiotensin II receptor antagonists. Synthesis, in vitro activity, and molecular modeling studies of N-[(heterobiaryl)methyl] imidazoles” (J Med Chem, 1994).

The target of one assay is T1, Angiotensin II receptor (Rattus norvegicus, UniProt P29089+P25095+P35351).
T1 sequence (P29089 whole entry): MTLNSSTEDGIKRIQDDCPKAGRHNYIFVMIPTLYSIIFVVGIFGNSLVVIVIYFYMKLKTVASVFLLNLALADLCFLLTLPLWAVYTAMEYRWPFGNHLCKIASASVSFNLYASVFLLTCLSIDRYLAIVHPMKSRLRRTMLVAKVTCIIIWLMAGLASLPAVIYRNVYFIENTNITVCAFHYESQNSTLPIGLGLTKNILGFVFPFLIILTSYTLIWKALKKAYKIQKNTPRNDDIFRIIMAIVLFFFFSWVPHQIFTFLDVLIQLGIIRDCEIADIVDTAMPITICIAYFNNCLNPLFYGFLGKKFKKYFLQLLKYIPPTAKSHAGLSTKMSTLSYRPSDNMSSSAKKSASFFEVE
T1 sequence (P25095 whole entry): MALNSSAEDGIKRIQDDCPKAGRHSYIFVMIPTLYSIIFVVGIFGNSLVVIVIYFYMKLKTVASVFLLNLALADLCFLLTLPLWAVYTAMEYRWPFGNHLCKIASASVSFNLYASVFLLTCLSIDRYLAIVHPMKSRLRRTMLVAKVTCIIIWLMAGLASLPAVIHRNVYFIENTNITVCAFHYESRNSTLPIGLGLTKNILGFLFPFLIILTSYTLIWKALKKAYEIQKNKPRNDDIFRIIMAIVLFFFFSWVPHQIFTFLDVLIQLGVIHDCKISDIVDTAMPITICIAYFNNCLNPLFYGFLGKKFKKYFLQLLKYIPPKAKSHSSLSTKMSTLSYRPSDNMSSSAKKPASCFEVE
T1 sequence (P35351 whole entry): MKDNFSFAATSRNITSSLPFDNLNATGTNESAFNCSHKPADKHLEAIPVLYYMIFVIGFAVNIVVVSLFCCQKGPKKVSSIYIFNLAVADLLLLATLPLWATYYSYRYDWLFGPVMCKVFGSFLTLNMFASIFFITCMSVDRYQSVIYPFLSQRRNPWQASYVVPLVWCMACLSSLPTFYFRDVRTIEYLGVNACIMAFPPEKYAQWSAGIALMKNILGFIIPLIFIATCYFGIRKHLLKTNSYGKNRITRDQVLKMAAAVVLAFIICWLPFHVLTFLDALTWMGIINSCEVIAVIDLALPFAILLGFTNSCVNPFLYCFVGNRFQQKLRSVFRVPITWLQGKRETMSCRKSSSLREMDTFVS
As to the kind of experiment: Tested for the binding affinity using radioligand [125I]-Sar1 Ile8-AII in the rat adrenal capsular membranes (adrenal cortex). Format: cell membranes. An outline of the steps:
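Membranes from rat adrenal capsules, homogenized in 50 mM Tris-HCl, washed by repeated 50000g spins at 4 °C, resuspended in pH 7.4 sodium phosphate assay buffer with NaCl, EDTA, PMSF, protease inhibitors, BSA and bacitracin. Nonspecific binding defined with 1 uM unlabeled peptide. Bound label separated by vacuum filtration. Ki fitted from replicate curves.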

For assay [1], the target named is Angiotensin II receptor (Oryctolagus cuniculus). Description: Tested for the antagonism of AII-induced contraction in rabbit endothelium-denuded aorta strips.

A word on the Ki: it is a dissociation constant, usually derived from enzyme kinetics or from competition with a known ligand. Read a low Ki as a stronger hold on the target. The pA2 is a measure of antagonist potency on a negative log scale. Read a low pA2 as a weaker antagonist. Consider `CCCCc1nc(Cl)c(CO)n1Cc1ccc(-c2ccsc2C(=O)O)cc1`, for which the Ki at Angiotensin II receptor was 14.5 µM. Moreover, in assay [1], the pA2 is on record as under 5.

Molecule `CCCCc1nc(CO)c(Cl)n1Cc1ccc(-c2ncccc2C(=O)O)cc1` had a Ki at Angiotensin II receptor of over 10 µM. Further, the pA2 in assay [1] is recorded as under 5.

`CCCCc1nc(CO)c(Cl)n1Cc1ccc(-c2cccnc2C(=O)O)cc1` showed a Ki at Angiotensin II receptor of over 10 µM. The pA2 in assay [1] was under 5.

As for `CCCCc1nc(Cl)c(CO)n1Cc1ccc(-c2ncccc2C(=O)O)cc1`, the Ki on Angiotensin II receptor was determined as 9.8 µM. The molecule also gave a pA2 in assay [1] of under 5.

`CCCCc1nc(CO)c(Cl)n1Cc1ccc(-c2ccoc2C(=O)O)cc1` had a Ki on Angiotensin II receptor of over 10 µM. Moreover, the pA2 in assay [1] is on record as 6.

As to `CCCCc1nc(Cl)c(CO)n1Cc1ccc(-c2cccnc2C(=O)O)cc1`, at Angiotensin II receptor, the Ki was 3.3 µM. Moreover, in assay [1], the pA2 is given as 6.1.

`CCCCc1nc(Cl)c(CO)n1Cc1ccc(-c2cnccc2C(=O)O)cc1`: the Ki at Angiotensin II receptor worked out at 6.7 µM. The molecule also came in with a pA2 in assay [1] of under 5.

With `CCCCc1nc(Cl)c(CO)n1Cc1ccc(-c2ccoc2C(=O)O)cc1`, the Ki on Angiotensin II receptor was over 10 µM. Besides, the pA2 in assay [1] was under 5.

On to `CCCCc1nc(Cl)c(CO)n1Cc1ccc(-c2ccccc2C(=O)O)s1`, for which the Ki on Angiotensin II receptor is over 10 µM. Also, the pA2 in assay [1] is reported as under 5.

In turn, `CCCCc1nc(Cl)c(CO)n1Cc1ccc(-c2nc(C)sc2C(=O)O)cc1` displayed a Ki at Angiotensin II receptor of over 10 µM. Moreover, the pA2 in assay [1] is under 5.

At Angiotensin II receptor, `CCCCc1nc(CO)c(Cl)n1Cc1ccc(-c2nc(C)sc2C(=O)O)cc1` had a Ki of over 10 µM. Further, the pA2 entry in assay [1] is on record as “<= 5”.

The molecule `CCCCc1nc(Cl)c(CO)n1Cc1ccc(-c2ccccc2C(=O)O)o1` came in with a Ki at Angiotensin II receptor of over 10 µM. The molecule further showed a pA2 in assay [1] of 5.2.
